ChEMBL document CHEMBL1140003, “Bivalent ligand approach on 4-[2-(3-methoxyphenyl)ethyl]-1-(2-methoxyphenyl)piperazine: synthesis and binding affinities for 5-HT(7) and 5-HT(1A) receptors” (Bioorg Med Chem, 2007)

What was measured:
[1] = molecular target: 5-hydroxytryptamine receptor 7 (Rattus norvegicus, UniProt P32305); test: Displacement of [3H]LSD from rat recombinant 5HT7 receptor expressed in HEK293 cells; type: cell-based
Summary of the method: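 Membranes (30 µg) incubated 60 min at 37 °C with 2.5 nM [3H]LSD and 6–9 test concentrations in 50 mM Tris, 10 mM MgCl2, 0.5 mM EDTA, pH 7.4. Stopped by GF/A filtration (0.5% PEI pre-soak), cold-buffer washes; nonspecific binding defined by 10 µM 5-CT. Ki by nonlinear curve fit and Cheng–Prusoff; mean ± SEM of three experiments in triplicate.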

[2] = molecular target: 5-hydroxytryptamine receptor 1A (Homo sapiens) (UniProt P08908); test: Displacement of [3H]-8-OH-DPAT from human recombinant 5HT1A receptor expressed in HEK293 cells
Chain of 5-hydroxytryptamine receptor 1A (Homo sapiens) (P08908 whole entry, looked up): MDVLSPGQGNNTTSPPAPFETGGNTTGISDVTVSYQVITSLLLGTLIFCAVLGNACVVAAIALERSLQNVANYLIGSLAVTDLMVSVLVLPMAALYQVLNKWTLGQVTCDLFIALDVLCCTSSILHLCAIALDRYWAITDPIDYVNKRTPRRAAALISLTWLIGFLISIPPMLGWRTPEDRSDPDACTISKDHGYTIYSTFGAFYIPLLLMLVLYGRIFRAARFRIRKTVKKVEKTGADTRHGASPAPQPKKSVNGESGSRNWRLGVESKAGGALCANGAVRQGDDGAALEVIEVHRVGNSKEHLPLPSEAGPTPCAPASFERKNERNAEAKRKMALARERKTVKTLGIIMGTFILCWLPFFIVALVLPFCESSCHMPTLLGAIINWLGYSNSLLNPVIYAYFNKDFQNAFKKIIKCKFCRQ

Chain of 5-hydroxytryptamine receptor 7 (P32305 whole entry): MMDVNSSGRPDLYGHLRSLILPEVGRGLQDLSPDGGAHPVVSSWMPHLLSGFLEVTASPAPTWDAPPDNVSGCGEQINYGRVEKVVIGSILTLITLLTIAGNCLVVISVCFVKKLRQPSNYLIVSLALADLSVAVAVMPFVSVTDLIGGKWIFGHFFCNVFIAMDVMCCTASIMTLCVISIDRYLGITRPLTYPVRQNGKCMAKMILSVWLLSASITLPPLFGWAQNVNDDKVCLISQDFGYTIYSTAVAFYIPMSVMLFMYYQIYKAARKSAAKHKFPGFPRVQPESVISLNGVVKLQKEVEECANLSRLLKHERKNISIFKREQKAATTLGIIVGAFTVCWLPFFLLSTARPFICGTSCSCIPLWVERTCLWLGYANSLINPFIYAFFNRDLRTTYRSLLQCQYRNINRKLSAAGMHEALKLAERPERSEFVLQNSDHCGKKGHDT

Structure (SMILES) | Ki [1] [µM] | Ki [2] [µM]
COc1ccccc1N1CCN(CCc2cccc(OCCCOc3cccc(CCN4CCN(c5ccccc5OC)CC4)c3)c2)CC1 | 0.025 | 0.0056
COc1ccccc1N1CCN(CCc2cccc(OCCOc3cccc(CCN4CCN(c5ccccc5OC)CC4)c3)c2)CC1 | 0.0411 | 0.0022
COc1ccccc1N1CCN(CCc2cccc(OCCCCCCCCOc3cccc(CCN4CCN(c5ccccc5OC)CC4)c3)c2)CC1 | 0.573 | 0.0048
COc1ccccc1N1CCN(CCc2cccc(OCCCCOc3cccc(CCN4CCN(c5ccccc5OC)CC4)c3)c2)CC1 | 0.0285 | 0.0009
COc1ccccc1N1CCN(CCc2cccc(OCCCCCCCCCCOc3cccc(CCN4CCN(c5ccccc5OC)CC4)c3)c2)CC1 | 0.258 | 0.0283
COc1ccccc1N1CCN(CCc2cccc(OCCCCCCCCCCCCOc3cccc(CCN4CCN(c5ccccc5OC)CC4)c3)c2)CC1 | – | 0.253
COc1ccccc1N1CCN(CCc2cccc(OCCOCCOc3cccc(CCN4CCN(c5ccccc5OC)CC4)c3)c2)CC1 | 0.037 | 0.00062
COc1ccccc1N1CCN(CCc2cccc(OCCCCCOc3cccc(CCN4CCN(c5ccccc5OC)CC4)c3)c2)CC1 | 0.12 | 0.00174
COc1ccccc1N1CCN(CCc2cccc(OC(=O)COCC(=O)Oc3cccc(CCN4CCN(c5ccccc5OC)CC4)c3)c2)CC1 | 0.043 | 0.00274
COc1ccccc1N1CCN(CCc2cccc(OCCCCCCOc3cccc(CCN4CCN(c5ccccc5OC)CC4)c3)c2)CC1 | 0.0426 | 0.0016
